# Like-named read-outs stand apart in the source and are kept apart here.
# How the values were obtained:
# [1] = test system: CD69 expression in anti-IgM stimulated whole blood; experiment: anti-IgM stimulated human whole blood, FACS for CD69; assay type: cell-based; conditions: read-out: anti-IgM stimulated whole blood CD69 expression IC50
# [2] = test system: chronic lymphocytic leukaemia (CLL) and non-Hodgkin's lymphoma; conditions: cited from earlier work
# [3] = target: p110β (Homo sapiens, UniProt P42338); experiment: PI3K isoform inhibition, Ki and IC50; assay type: biochemical
# p110β, sequence (P42338 whole entry, species assumed, canonical isoform): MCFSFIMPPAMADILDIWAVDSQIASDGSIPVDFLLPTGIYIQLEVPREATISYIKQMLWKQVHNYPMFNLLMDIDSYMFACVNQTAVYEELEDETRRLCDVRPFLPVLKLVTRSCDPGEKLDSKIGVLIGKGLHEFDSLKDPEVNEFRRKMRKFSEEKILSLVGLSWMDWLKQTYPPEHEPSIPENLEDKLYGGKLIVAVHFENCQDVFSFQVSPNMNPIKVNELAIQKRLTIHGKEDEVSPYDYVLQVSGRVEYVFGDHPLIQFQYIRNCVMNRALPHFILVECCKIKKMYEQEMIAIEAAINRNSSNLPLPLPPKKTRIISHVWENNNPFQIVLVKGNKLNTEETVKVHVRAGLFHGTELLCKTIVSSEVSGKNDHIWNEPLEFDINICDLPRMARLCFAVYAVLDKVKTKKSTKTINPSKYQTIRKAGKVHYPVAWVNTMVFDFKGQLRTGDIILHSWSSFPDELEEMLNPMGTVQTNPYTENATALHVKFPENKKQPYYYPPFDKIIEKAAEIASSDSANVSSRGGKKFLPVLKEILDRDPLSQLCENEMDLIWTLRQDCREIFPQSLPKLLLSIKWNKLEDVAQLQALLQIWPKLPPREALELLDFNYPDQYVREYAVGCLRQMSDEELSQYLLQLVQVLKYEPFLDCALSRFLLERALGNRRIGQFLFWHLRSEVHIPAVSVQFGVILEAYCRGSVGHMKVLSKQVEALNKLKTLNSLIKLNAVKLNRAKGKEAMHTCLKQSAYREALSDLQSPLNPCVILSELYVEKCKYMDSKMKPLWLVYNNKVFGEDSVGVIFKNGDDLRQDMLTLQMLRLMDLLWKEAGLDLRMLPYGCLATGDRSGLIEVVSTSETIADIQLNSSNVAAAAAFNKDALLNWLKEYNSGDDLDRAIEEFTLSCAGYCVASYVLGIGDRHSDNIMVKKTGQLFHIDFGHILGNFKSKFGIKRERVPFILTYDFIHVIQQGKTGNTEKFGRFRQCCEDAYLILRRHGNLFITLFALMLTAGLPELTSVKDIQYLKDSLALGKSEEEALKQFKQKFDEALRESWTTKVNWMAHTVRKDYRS
# p110β, sequence (P27986 whole entry partner, species assumed, canonical isoform): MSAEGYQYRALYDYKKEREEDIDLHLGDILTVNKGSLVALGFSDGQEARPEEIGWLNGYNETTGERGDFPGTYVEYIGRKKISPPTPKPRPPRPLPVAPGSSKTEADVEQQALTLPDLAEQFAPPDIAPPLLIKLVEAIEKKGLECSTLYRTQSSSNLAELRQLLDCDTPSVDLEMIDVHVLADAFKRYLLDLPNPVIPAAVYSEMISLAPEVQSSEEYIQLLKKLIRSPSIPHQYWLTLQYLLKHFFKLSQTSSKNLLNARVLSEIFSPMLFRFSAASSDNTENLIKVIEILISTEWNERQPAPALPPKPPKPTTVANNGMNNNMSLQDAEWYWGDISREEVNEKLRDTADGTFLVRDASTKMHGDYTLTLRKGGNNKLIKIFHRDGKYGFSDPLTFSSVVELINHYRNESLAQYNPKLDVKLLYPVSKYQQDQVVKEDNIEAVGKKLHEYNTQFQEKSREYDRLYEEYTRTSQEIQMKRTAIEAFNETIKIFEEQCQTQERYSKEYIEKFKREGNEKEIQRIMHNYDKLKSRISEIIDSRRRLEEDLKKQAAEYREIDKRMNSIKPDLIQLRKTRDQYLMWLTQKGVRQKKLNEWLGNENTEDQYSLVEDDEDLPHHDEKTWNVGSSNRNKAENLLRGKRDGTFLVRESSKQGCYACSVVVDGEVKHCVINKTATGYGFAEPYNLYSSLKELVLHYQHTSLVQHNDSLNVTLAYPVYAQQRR
# [4] = test system: 4T1 cells; experiment: Proliferation of 4T1 cells in vitro; assay type: cell-based, mouse; conditions: 4 h treatment, washing, MTS staining after 48 h culture
# [5] = target: p110δ (Homo sapiens, UniProt O00329); experiment: PI3K isoform inhibition, Ki and IC50; assay type: biochemical
# p110δ, sequence (O00329 whole entry, species assumed, canonical isoform): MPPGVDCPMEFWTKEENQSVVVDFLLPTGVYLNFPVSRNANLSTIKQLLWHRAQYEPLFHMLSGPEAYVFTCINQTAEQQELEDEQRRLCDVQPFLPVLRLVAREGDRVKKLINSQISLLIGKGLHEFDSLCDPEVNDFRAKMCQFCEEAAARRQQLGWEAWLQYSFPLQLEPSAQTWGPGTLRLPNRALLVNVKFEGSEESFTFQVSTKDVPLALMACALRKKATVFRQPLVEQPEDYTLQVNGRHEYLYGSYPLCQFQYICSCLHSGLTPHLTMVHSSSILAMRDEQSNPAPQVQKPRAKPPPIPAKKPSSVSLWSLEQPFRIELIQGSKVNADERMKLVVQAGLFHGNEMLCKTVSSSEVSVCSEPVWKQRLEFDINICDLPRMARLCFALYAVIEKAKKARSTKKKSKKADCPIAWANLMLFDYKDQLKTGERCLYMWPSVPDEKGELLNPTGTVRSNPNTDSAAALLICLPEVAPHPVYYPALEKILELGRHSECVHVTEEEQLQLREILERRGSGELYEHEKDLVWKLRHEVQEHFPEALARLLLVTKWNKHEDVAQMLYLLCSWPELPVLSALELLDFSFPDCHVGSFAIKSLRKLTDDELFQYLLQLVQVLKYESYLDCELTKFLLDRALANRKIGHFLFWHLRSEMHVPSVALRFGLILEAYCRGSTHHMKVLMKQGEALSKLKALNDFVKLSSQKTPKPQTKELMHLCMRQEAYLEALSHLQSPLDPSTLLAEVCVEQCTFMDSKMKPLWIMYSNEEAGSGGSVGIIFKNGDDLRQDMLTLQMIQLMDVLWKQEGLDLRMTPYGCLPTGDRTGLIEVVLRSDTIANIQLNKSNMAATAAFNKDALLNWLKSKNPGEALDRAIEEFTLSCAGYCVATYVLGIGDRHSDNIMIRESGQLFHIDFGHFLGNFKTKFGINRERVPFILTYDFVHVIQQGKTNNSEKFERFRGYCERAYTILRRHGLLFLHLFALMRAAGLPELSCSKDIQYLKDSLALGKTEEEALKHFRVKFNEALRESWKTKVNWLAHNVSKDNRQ
# p110δ, sequence (P27986 whole entry partner, species assumed, canonical isoform): as the sequence (P27986 whole entry partner, species assumed, canonical isoform) above
# [6] = test system: 72 protein kinases; experiment: KinaseProfiler assay; assay type: biochemical; conditions: at ≤ 10 μM
# [7] = test system: 4T1 tumour; experiment: 4T1 breast cancer model, orthotopic in mammary fat pad, oral PI-3065; assay type: in vivo, female WT BALB/c mice; conditions: 75 mg/kg daily per os
# How it was run: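 Luciferase-labelled 4T1 cells (10^5) inoculated into the mammary/breast fat pad 12 h after the first oral dose of vehicle or test compound (75 mg/kg daily, 36 days). Tumour growth followed by luciferase imaging and caliper volume. Tumour weight and luciferase activity measured in tumours excised 35 days after inoculation. Metastasis incidence by H&E histology as % of tumour-bearing mice. Body weight change from day 0. Mann-Whitney test.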
# [8] = target: p110γ (Homo sapiens, UniProt P48736); experiment: PI3K isoform inhibition, Ki and IC50; assay type: biochemical
# p110γ, sequence (P48736 whole entry, species assumed, canonical isoform): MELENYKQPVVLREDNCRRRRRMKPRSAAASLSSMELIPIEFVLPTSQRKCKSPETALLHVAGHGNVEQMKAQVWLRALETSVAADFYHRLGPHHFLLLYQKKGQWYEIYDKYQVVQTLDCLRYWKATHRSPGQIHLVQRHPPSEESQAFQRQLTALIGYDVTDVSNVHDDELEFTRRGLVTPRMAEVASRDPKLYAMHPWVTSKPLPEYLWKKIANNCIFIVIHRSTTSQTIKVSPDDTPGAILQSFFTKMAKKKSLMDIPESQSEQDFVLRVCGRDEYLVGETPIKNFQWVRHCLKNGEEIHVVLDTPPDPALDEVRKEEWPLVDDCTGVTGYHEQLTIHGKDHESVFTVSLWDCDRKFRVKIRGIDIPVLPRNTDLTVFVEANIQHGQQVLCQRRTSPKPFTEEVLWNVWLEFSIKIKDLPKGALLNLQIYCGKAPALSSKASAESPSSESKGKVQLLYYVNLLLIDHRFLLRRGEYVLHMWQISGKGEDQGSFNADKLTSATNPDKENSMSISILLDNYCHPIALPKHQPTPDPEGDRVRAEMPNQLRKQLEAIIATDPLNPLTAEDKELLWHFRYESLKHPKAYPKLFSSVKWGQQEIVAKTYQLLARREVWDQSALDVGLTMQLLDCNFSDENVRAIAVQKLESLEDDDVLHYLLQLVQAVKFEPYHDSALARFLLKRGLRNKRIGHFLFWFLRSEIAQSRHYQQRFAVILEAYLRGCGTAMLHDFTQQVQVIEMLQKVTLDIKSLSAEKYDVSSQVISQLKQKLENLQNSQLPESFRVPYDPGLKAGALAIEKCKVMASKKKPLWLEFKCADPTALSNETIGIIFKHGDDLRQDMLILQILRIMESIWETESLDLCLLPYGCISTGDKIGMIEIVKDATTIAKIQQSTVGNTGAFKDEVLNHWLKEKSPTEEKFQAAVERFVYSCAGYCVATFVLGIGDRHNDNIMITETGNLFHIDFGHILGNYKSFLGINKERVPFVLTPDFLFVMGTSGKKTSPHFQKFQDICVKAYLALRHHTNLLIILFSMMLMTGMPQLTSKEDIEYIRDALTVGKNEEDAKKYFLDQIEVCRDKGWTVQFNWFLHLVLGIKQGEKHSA
# [9] = target: p110α (Homo sapiens, UniProt P42336); experiment: PI3K isoform inhibition, Ki and IC50; assay type: biochemical
# p110α, sequence (P42336 whole entry, species assumed, canonical isoform): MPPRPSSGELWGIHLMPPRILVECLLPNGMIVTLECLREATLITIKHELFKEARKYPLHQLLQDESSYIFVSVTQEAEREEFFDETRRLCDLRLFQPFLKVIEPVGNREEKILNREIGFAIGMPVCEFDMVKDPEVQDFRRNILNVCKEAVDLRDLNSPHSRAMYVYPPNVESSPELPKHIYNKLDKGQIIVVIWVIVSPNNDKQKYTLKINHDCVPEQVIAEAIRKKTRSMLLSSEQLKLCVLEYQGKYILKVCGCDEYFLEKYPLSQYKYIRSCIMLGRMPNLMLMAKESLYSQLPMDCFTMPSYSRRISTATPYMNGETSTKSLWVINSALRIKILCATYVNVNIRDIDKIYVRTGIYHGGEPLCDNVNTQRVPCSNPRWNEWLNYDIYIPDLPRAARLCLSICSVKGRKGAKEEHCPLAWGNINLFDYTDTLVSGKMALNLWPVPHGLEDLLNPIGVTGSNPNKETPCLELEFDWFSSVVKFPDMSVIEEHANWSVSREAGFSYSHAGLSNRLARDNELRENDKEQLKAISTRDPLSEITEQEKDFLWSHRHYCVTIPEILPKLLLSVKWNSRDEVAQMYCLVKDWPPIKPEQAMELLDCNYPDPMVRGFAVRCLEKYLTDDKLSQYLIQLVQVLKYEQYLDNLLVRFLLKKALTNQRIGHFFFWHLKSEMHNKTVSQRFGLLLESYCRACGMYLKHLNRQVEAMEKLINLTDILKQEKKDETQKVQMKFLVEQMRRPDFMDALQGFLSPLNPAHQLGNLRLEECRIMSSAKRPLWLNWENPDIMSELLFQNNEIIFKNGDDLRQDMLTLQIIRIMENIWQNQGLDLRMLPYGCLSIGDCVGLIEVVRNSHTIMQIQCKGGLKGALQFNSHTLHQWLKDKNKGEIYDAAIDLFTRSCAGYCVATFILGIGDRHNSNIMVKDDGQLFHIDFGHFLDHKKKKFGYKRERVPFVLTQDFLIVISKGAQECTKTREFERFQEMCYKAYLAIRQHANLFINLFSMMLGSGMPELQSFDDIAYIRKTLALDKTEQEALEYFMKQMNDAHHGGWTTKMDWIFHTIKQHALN
# p110α, sequence (P27986 whole entry partner, species assumed, canonical isoform): as the sequence (P27986 whole entry partner, species assumed, canonical isoform) above
# [10] = test system: pancreatic ductal adenocarcinoma (PDAC); experiment: KPC model of pancreatic ductal adenocarcinoma, treatment of palpable disease; assay type: in vivo, KPC mice
# How it was run: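 KPC mice (endogenous mutant KrasG12D and p53R172H in Pdx1+ pancreatic cells) developed palpable disease before vehicle or test compound (75 mg/kg) began. Read-outs were survival, macrometastases and pathology by H&E, Treg (% of CD4+) and CD44high cells (% of CD8+) in draining lymph nodes, and CD8+ cells (% of CD45+) in normal pancreas versus PDAC lesions. Mann-Whitney test.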
# [11] = 36 consecutive days, 4T1 tumour-bearing mice
# [12] = 75 mg/kg, treatment after palpable disease
SMILES,"IC50 ([1]; human whole blood, anti-IgM, FACS for CD69) [µM]",therapeutic impact in patients [2],IC50 ([1]; Homo sapiens) [µM],IC50 [3] [µM],Ki [3] [µM],in vitro growth inhibition of 4T1 cells [4],Ki [5] [µM],activity against 72 protein kinases [6],"body weight loss [7, 11]","tolerability of long-term administration [7, 11]",4T1 metastasis ([7]; 36 days),4T1 tumour growth ([7]; 36 days),IC50 [8] [µM],Ki [8] [µM],Ki [9] [µM],"incidence of metastases and other disease-associated pathologies [10, 12]","survival of KPC mice [10, 12]",infiltrating CD8+ T cells in pancreatic lesions ([10]; 14 days after treatment),levels of CD44high CD8+ lymphocytes in the draining lymph nodes ([10]; after 7 days of treatment),relative abundance of peripheral Treg in lymph nodes ([10]; after 7 days of treatment)
Cc1ccccc1-n1c(Cn2cnc3c(N)ncnc32)nc2cccc(C)c2c1=O [IC87114],3.5,–,–,–,–,–,–,–,–,–,–,–,–,–,–,–,–,–,–,–
CC[C@H](Nc1ncnc2[nH]cnc12)c1nc2cccc(F)c2c(=O)n1-c1ccccc1 [Idelalisib],–,impressive therapeutic impact,0.06,–,–,–,–,–,–,–,–,–,–,–,–,–,–,–,–,–
Fc1ccc2[nH]ccc2c1-c1nc(N2CCOCC2)c2sc(CN3CCN(CC4CC4)CC3)cc2n1 [PI-3065],–,–,0.038,0.6,0.13,not growth-inhibited,0.0015,No significant activity,did not induce weight loss,well-tolerated,suppressed,suppressed,> 10,0.94,0.11,reduced,prolonged survival,relatively more,higher levels,reduced

# From article PMC4501086 (Nature, 2014)
